In experiment [1] the target is T1, Alpha-1A adrenergic receptor (Homo sapiens, UniProt P35348).
T1 sequence (P35348 whole entry): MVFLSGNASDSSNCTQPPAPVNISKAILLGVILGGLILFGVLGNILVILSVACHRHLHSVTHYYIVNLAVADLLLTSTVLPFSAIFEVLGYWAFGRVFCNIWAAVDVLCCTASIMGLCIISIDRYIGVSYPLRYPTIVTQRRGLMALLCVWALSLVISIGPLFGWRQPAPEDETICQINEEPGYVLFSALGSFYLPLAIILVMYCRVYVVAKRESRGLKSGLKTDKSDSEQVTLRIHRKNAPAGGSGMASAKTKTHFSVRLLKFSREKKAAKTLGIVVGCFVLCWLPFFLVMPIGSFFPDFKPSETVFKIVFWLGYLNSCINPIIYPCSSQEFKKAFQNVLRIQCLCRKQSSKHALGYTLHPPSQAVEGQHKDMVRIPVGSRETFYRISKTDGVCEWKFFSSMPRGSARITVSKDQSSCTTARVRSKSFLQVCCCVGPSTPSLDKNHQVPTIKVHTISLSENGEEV
The experiment can be described thus: Affinity constant towards human recombinant Alpha-1A adrenergic receptor using [3H]prazosin (from CHO cells) as radioligand by radioligand binding assay. In kind it is cell-based.

Experiment [2] deals with T2, Alpha-1B adrenergic receptor (Homo sapiens, UniProt P35368).
T2 sequence (P35368 whole entry): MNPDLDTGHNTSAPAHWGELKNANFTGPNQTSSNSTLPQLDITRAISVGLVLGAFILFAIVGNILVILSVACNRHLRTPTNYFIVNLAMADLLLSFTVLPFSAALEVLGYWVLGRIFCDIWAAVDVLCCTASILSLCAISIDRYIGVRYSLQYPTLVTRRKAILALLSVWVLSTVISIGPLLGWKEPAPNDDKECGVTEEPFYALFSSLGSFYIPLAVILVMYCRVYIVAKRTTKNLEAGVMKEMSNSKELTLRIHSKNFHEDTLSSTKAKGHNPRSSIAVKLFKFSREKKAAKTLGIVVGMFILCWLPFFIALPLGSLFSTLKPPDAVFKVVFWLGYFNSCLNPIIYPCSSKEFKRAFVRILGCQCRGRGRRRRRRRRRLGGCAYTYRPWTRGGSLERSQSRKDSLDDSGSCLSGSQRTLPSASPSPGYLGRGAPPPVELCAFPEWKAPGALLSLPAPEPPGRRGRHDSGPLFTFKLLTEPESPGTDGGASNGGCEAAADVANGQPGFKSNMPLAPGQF
The experiment can be described thus: Affinity constant towards human recombinant Alpha-1B adrenergic receptor using [3H]prazosin (from CHO cells) as radioligand by radioligand binding assay. In kind it is cell-based. The procedure, abridged:
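Membranes of CHO cells stably expressing each cloned human α1 subtype (30 µg protein) incubated with 0.1-0.4 nM [3H]prazosin in 50 mM Tris-HCl pH 7.4, 30 min at 25 °C, with competitor. Nonspecific binding with 10 µM phentolamine. Stopped by ice-cold buffer and filtration on PEI-pretreated filters. IC50 by curve fitting, Ki via Cheng-Prusoff. Mean of two to three experiments in triplicate.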

Experiment [3] in a line: Selectivity given as ratio of pKb value against Alpha-1D receptor to pKb value against Alpha-1B receptor in rat. Format: functional.
The nature of experiment [4]: Selectivity over human alpha-1d/alpha-1b receptor.
Experiment [5] addresses Alpha adrenergic receptor (1a and 1d) (Homo sapiens) (UniProt P35348+P25100). The experiment can be described thus: Selectivity over human alpha-1d/alpha-1a receptor. In kind it is protein assay.
Experiment [6] concerns the target T3, Alpha-1A adrenergic receptor (Rattus norvegicus) (UniProt P43140).
T3 sequence (whole entry): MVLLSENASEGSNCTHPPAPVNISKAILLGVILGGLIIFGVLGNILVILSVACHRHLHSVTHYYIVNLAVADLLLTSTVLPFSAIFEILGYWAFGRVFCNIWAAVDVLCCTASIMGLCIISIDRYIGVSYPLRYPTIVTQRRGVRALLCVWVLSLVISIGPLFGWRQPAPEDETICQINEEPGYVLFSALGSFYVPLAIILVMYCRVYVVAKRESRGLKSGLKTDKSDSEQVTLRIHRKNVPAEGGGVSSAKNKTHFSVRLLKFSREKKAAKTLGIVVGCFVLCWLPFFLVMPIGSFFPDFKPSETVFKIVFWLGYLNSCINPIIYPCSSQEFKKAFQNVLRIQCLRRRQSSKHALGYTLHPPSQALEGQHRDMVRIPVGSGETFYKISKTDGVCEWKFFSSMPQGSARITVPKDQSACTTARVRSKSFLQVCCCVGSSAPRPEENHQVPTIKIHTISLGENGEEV
The experiment can be described thus: Inhibition of (-)-noradrenaline-induced contraction of rat prostatic vas deferens (alpha1A receptor). In kind it is functional. The method in brief:
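Rat prostatic vas deferens portion equilibrated 60 min, washed every 15 min, primed twice with 10 µM noradrenaline, re-equilibrated 60 min; control noradrenaline concentration-response curve, then antagonist 30 min before repeat curve.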

In experiment [7] the target is Alpha adrenergic receptor 1A and 1B (Rattus norvegicus) (UniProt P15823+P43140). The experiment can be described thus: Selectivity given as ratio of pKb value against alpha1A receptor to pKb value against alpha-1B receptor in rat. In kind it is functional.
For experiment [8], the target named is T4, Alpha-1B adrenergic receptor (Rattus norvegicus) (UniProt P15823).
T4 sequence (whole entry): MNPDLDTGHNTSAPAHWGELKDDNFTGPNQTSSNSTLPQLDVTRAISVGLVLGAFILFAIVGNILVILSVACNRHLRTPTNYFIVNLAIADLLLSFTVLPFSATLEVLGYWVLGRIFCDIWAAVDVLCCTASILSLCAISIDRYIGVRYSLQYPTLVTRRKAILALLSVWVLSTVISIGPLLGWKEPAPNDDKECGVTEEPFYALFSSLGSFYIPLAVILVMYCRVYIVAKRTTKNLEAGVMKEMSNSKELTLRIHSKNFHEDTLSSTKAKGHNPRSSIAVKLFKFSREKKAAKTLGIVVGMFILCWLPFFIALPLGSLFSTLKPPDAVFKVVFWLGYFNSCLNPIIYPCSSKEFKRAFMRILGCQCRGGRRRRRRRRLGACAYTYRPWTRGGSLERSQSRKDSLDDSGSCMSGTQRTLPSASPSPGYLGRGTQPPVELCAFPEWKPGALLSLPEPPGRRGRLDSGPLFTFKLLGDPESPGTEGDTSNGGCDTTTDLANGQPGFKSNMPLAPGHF
The experiment can be described thus: Inhibition of (-)-phenylephrine-induced contraction of rat spleen (Alpha-1B adrenergic receptor ). Format: functional, tissue-based. The method in brief:
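Rat spleen strips in buffer containing 4 µM propranolol to block β-adrenoceptors, 1 g resting tension, 2 h equilibration. Isometric cumulative phenylephrine curves at 30 min intervals; first discarded, second control.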

The structures appear in SMILES notation.

Broadly, the Ki is a dissociation constant, usually derived from enzyme kinetics or from competition with a known ligand. A word on the pKb: it is the negative decadic logarithm of the Kb, by convention in mol/L. A high value points to a low Kb.

Alpha adrenergic receptor (1a and 1d) (Homo sapiens), sequence (P25100 whole entry, looked up, one chain of several): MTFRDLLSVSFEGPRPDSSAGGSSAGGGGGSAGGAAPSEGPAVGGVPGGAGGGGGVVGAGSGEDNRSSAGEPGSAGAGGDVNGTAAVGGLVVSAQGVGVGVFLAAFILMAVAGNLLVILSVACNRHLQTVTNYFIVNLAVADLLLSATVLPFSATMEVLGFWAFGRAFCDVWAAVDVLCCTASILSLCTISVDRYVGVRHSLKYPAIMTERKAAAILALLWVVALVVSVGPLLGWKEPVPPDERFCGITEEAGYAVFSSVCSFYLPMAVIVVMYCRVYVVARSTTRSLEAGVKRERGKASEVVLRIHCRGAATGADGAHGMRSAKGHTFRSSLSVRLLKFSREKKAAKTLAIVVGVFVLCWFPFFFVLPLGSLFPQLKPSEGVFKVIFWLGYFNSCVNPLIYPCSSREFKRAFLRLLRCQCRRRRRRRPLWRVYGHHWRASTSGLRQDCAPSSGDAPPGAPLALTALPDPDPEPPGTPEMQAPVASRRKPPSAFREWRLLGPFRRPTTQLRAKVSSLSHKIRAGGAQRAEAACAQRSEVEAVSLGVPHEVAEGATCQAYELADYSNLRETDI

Take `O=C(O)C(=O)O.c1ccc(OCCNCC2COC(c3ccccc3)(c3ccccc3)O2)cc1` (stereo not given): the Ki in experiment [1] is 37.2 nM; in experiment [2], 63.1 nM. Also, the Selectivity in experiment [3] is 324; in experiment [4], 6; in experiment [5], 3; in experiment [7], 2. The negative logarithm of the Kb (pKb) in experiment [6] stood at 6.16; in experiment [8], 5.86.
On to `COc1ccccc1OCCNCC1COC(c2ccccc2)(c2ccccc2)O1.O=C(O)C(=O)O` (stereo not given), for which the Ki is 24.5 nM in experiment [1] and 45.7 nM in experiment [2]. The Selectivity is 20 in experiment [3], 7 in experiment [4], 3 in experiment [5] and 1 in experiment [7].
Turning to `CN(CCOc1ccccc1)CC1COC(c2ccccc2)(c2ccccc2)O1.O=C(O)C(=O)O` (stereo not given), the Ki in experiment [1] is 832 nM; in experiment [2], 257 nM. Also, the Selectivity in experiment [3] was 6; in experiment [4], less than 0.3; in experiment [5], less than 0.9; in experiment [7], 0.6. In addition, the pKb in experiment [6] is 5.06; in experiment [8], 5.31.
In the case of `C[N+](C)(CCOc1ccccc1)CC1COC(c2ccccc2)(c2ccccc2)O1.O=C([O-])C(=O)O` (stereo not given), the values for the inhibitory constant (Ki) in experiment [1] and in experiment [2] were 33.9 nM and 20.4 nM, respectively. Further, the Selectivity in experiment [3] was 4; in experiment [4], less than 0.02; in experiment [5] it was less than 0.03; in experiment [7] it was less than 0.3. Also, the negative-log Kb (pKb) in experiment [6] is less than 5; in experiment [8], 5.6.
